Published values pooled from the literature.
Target: Serine/threonine-protein kinase haspin (HASPIN, Homo sapiens, UniProt Q8TF76)
Sequence (Q8TF76 1-798, as in one of the studies): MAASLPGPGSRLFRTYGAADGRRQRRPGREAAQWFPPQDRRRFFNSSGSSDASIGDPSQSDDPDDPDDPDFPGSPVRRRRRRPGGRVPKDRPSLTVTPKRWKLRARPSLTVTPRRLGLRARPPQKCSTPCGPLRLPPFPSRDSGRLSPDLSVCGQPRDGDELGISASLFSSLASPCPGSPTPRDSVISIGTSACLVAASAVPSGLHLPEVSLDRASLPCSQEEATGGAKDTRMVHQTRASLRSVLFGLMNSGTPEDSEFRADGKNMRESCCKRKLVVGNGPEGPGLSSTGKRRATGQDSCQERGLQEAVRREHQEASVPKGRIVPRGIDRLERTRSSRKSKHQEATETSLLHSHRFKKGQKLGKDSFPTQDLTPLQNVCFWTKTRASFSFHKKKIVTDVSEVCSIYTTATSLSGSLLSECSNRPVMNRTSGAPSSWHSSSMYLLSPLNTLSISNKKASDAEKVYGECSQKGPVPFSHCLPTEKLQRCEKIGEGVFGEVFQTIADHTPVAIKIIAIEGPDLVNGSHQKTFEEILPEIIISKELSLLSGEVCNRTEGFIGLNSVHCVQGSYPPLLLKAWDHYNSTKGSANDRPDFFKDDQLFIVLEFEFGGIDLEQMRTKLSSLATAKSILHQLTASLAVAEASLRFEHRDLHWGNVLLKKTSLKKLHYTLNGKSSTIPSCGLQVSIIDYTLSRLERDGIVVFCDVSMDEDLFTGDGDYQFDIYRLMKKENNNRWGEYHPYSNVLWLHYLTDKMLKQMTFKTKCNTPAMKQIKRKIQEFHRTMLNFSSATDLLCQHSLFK

SMILES | read-out | technique | concentration | remaining binding [%]
N[C@@H]1CCN(c2nccc(-c3cnn4ncccc34)n2)C1 | binding | – | 1 µM | 2.5
COc1ncc2cc3ccccc3nc2c1C#N | cell-free assay | competition with immobilised ligand | 5 µM | 51
O=C(NCCCN1CCOCC1)c1ccc(Nc2ncc(Cl)c(-c3ccc(Cl)s3)n2)cc1 | binding | competition with immobilised ligand | 1 µM | 51
CS(=O)(=O)N1CCCC(NC(=O)[C@H](CCC2CCCCC2)NC(=O)c2ccc(CNc3ncnc4c3nnn4-c3ccccc3)cc2)C1 (stereo partly shown) | cell-free assay | competition with immobilised ligand | 0.1 µM | 100
O=C(NCCCN1CCOCC1)c1ccc(Nc2nccc(-c3cc4ccccc4s3)n2)cc1 | binding | competition with immobilised ligand | 1 µM | 80
Nc1ncc2c(n1)-c1c([nH]c3ccc(C#CC4CC4)cc13)CCCC2 | binding | competition with immobilised ligand | 1 µM | 100
COc1ccnn2ncc(-c3ccnc(N(C)C)n3)c12 | binding | – | 1 µM | 1.8
O=C(Nc1c[nH]nc1C(=O)NC1CCNCC1)c1cc(F)cc(F)c1 | binding | competition with immobilised ligand | 1 µM | 96
CC1CCCN1c1nccc(-c2cnn3ncccc23)n1 (stereo not shown) | binding | – | 1 µM | 21
Cn1nc(C(F)(F)F)cc1-c1cnc(N2CCc3cc(S(=O)(=O)Nc4c(F)cc(Cl)cc4F)cc(N4CCCC4=O)c32)nc1 | cell-free assay | competition with immobilised ligand | 1 µM | 68
CN(C)c1ncc(F)c(-c2cnn3ncccc23)n1 | binding | – | 1 µM | 37
CCN1CCN(Cc2ccc(C(=O)Nc3ccc(C)c(Oc4ccc5c(c4)CC(=O)N5)c3)cc2C(F)(F)F)CC1 | binding | competition with immobilised ligand | 1 µM | 100
C=CC(=O)N1CCC(C(=O)NCC(=O)N2CCN(c3nc(-c4cnc(N)nc4C(F)F)nc(N4CCOCC4)n3)CC2)CC1 | binding | competition with immobilised ligand | 1 µM | 75
C[C@H](c1ccnc(Nc2nc3ccc(-c4cc(N(C)C)ncn4)cc3[nH]2)c1)N1CCN(C(=O)CC(F)(F)F)CC1 | cell-free assay | competition with immobilised ligand | 0.1 µM | 100
O=C(c1ccc(Nc2ncc(Cl)c(-c3ccc(Cl)s3)n2)cc1)N1CCC(N2CCCC2)CC1 | binding | competition with immobilised ligand | 1 µM | 39
CSc1cccnc1N1CCN(Cc2nc3ccccc3[nH]2)CC1 | cell-free assay | competition with immobilised ligand | 1 µM | 100
COc1cnc(Nc2cccc(S(N)(=O)=O)c2)nc1N1CCN(c2ccccc2)CC1 | binding | competition with immobilised ligand | 1 µM | 82
O=C(Nc1cnc(Oc2ccc(F)cc2)nc1)N1CCc2ncccc2[C@@H]1c1ccc(F)cc1 | cell-free assay | competition with immobilised ligand | 1 µM | 93
CN(c1nccc(-c2cnn3ncccc23)n1)C1CC1 | binding | – | 1 µM | 18
COc1ccc2cc(OCC3(C(=O)O)CN(C(=O)c4ccc(F)cc4)C3)ccc2c1 | cell-free assay | competition with immobilised ligand | 1 µM | 100
C[C@@H]1CCN(c2nccc(-c3cnn4ncccc34)n2)C1 | binding | – | 1 µM | 2
C[C@@H](c1ccc(-n2cnc3c(N)ncnc32)cc1)N1CCc2nn(C)c(Cc3ccccc3)c2C1=O | binding | competition with immobilised ligand | 0.1 µM | 79
